≈ marks a conversion by molar mass, not a printed value. Where “and” joins values, the source holds several entries; their conditions need not be identical. Equal values may be shown once.
Assays:
Proteus vulgaris = experiment: In vitro inhibition of growth of Proteus vulgaris(OX-19); type: functional
Outline: (§1)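 Agar dilution using serial 2-fold dilutions in Mueller-Hinton agar, with plate concentrations 0.006 to 100 μg/mL. Inoculum approx. 10^6 cfu/mL. Plates incubated at 37 °C for 18 h. MIC taken as the lowest concentration preventing visible bacterial growth.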

Staphylococcus aureus = experiment: Inhibition of growth of Staphylococcus aureus (FDA207PJC-1) after incubation at 37 degree Centigrade; type: functional; outline: as §1
Escherichia coli [1] = experiment: (§2) Inhibition of growth of Escherichia coli (KC-14) upon oral administration in mice; type: functional
Outline: (§3)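 Groups of 10 male ddY mice (20 ± 2 g) were inoculated intraperitoneally with 0.5 mL of E. coli KC-14 at 10 or 100 times the 50% lethal dose. Compounds, suspended in 0.5% sodium (carboxymethyl)cellulose, were given orally 1 h postinfection. Survival was scored after 1 week. ED50 is reported with 95% confidence limits.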

Klebsiella pneumoniae = experiment: In vitro inhibition of growth of Klebsiella pneumoniae (PC-1602); type: functional; outline: as §1
Pseudomonas aeruginosa = experiment: In vitro inhibition of growth of Pseudomonas aeruginosa(E-2); type: functional; outline: as §1
Serratia marcescens = experiment: In vitro inhibition of growth of Serratia marcescens (IAM1184); type: functional; outline: as §1
Escherichia coli [2] = experiment: In vitro Inhibition of growth of Escherichia coli(KC-14); type: functional; outline: as §1
[3] = Area under the curve in concentration/ time; type: ADME
Outline: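 Mice dosed orally at 50 mg/kg (formyl prodrug at a dose equivalent to 50 mg/kg of parent acid), suspended in 0.5% sodium (carboxymethyl)cellulose. Mice killed by bleeding at 0.5, 1.0, 2.0 and 4.0 h. Blood centrifuged and serum drug levels measured by HPLC. AUC from the serum concentration–time curve, in μg/mL per hour.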

Escherichia coli [4] = experiment: (§4) Inhibition of growth of Escherichia coli (KC-14) upon oral administration in mice(95%CL); type: functional
Outline: (§5)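 Male ddY mice (20 ± 2 g, groups of 10) infected intraperitoneally with 0.5 mL of E. coli KC-14 dilution at 10 or 100 times the 50% lethal dose. Compounds suspended in 0.5% sodium (carboxymethyl)cellulose and given orally 1 h postinfection. Survival scored after 1 week. ED50 derived with 95% confidence limits.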

Bacillus subtilis = experiment: In vitro inhibition of growth of Bacillus subtilis (ATCC 6633); type: functional; outline: as §1
Mus musculus [5] = experiment: as §2; type: functional; outline: as §3
Mus musculus [6] = experiment: as §4; type: functional; outline: as §5
Mus musculus [7] = experiment: Serum levels in Mice 0.5 hr after Oral administration of 50 mg/kg; nd= Not detected; type: functional, organism-based; design: dose 50 mg/kg
Outline: (§6)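 Mice dosed orally at 50 mg/kg, suspended in 0.5% sodium (carboxymethyl)cellulose; prodrugs given at a dose equivalent to 50 mg/kg of parent acid. Mice killed by bleeding at 0.5, 1.0, 2.0 and 4.0 h, and serum obtained by centrifugation. Serum analysed by HPLC, eluting with 5% AcOH/MeOH (70/30). Values given with standard deviation.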

Mus musculus [8] = experiment: Serum levels in Mice 4 hr after Oral administration of 50 mg/kg; nd= Not detected; type: functional, organism-based; design: dose 50 mg/kg; outline: as §6
Mus musculus [9] = experiment: Serum levels in Mice 1 hr after Oral administration of 50 mg/kg; nd= Not detected; type: functional, organism-based; design: dose 50 mg/kg; outline: as §6
Mus musculus [10] = experiment: Serum levels in Mice 2 hr after Oral administration of 50 mg/kg; nd= Not detected; type: functional, organism-based; design: dose 50 mg/kg; outline: as §6
[11] = Proteus vulgaris, read-out: MIC
[12] = Staphylococcus aureus, read-out: MIC
[13] = Klebsiella pneumoniae, read-out: MIC

MIC (Staphylococcus aureus) [µg/mL]	MIC (Klebsiella pneumoniae) [µg/mL]	Structure (SMILES)	MIC (Proteus vulgaris) [µg/mL]	MIC (Proteus vulgaris; [11]) [µg/mL]	MIC (Staphylococcus aureus; [12]) [µg/mL]	ED50 (Escherichia coli [1]) [mg/kg]	ED50 (Escherichia coli [1]; Escherichia coli, po) [mg/kg]	MIC (Klebsiella pneumoniae; [13]) [µg/mL]	MIC (Pseudomonas aeruginosa) [µg/mL]	MIC (Serratia marcescens) [µg/mL]	MIC (Escherichia coli [2]) [µg/mL]	AUC [3]	ED50 (Escherichia coli [4]) [mg/kg]	MIC (Bacillus subtilis) [µg/mL]	ED50 (Mus musculus [5]) [mg/kg]	ED50 (Mus musculus [6]) [mg/kg]	Serum level (Mus musculus [7])	Serum level (Mus musculus [8])	Serum level (Mus musculus [9])	Serum level (Mus musculus [10])
0.39 (≈ 1.17 µM)	0.05 (≈ 0.15 µM)	CCn1cc(C(=O)O)c(=O)c2cc(F)c(N3CCN(C)CC3)cc21 [PEFLOXACIN]	0.05 (≈ 0.15 µM)	0.05 (≈ 0.15 µM)	0.39 (≈ 1.17 µM)	1.67	1.67	0.05 (≈ 0.15 µM)	–	–	–	–	–	–	–	–	–	–	–	–
–	–	CCn1cc(C(=O)O)c(=O)c2cc(F)c(N3CCNCC3)cc21 [NORFLOXACIN]	–	0.05 (≈ 0.157 µM)	0.2 (≈ 0.626 µM)	–	–	0.05 (≈ 0.157 µM)	0.78 (≈ 2.44 µM)	0.2 (≈ 0.626 µM)	0.1 (≈ 0.313 µM)	0.98 µg/mL/h and 1.77 µg/mL/h	7.68	0.2 (≈ 0.626 µM)	–	–	–	–	–	–
–	–	O=Cc1cn(C2CC2)c2cc(N3CCNCC3)c(F)cc2c1=O	–	3.13 (≈ 9.93 µM)	25 (≈ 79.3 µM)	–	–	12.5 (≈ 39.6 µM)	50 (≈ 159 µM)	12.5 (≈ 39.6 µM)	3.13 (≈ 9.93 µM)	–	–	6.25 (≈ 19.8 µM)	0.49	–	–	–	–	–
–	–	CCn1cc(C=O)c(=O)c2cc(F)c(N3CCN(C)CC3)cc21	1.56 (≈ 4.92 µM)	–	12.5 (≈ 39.4 µM)	–	–	1.56 (≈ 4.92 µM)	< 25	12.5 (≈ 39.4 µM)	6.25 (≈ 19.7 µM)	–	–	3.13 (≈ 9.86 µM)	–	0.84	–	–	–	–
–	–	CCn1cc(C=O)c(=O)c2cc(F)c(N3CCNCC3)cc21	–	6.25 (≈ 20.6 µM)	< 100	–	–	3.12 (≈ 10.3 µM)	< 100	< 100	12.5 (≈ 41.2 µM)	–	–	12.5 (≈ 41.2 µM)	2.53	–	Not detected	Not detected	Not detected	Not detected
